Tests used:
[1] = In vitro release study; type: physicochemical; details: PBS pH = 7.4 and pH = 5, 1% SDS, 37 ℃
Method in brief: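 Test compound-loaded micelles or free test compound were placed in a pre-soaked dialysis bag (MWCO 500) immersed in PBS containing 1% (w/v) SDS at pH 7.4 or pH 5. Bags were shaken at 200 rpm at 37 ℃. Outside medium was sampled at 0.5, 1, 2, 4, 6, 8, 12, 24 and 48 h and replaced with fresh PBS. Cumulative release was tracked.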

[2] = Tissue distribution and targeting evaluation after i.v. administration to mice; type: in vivo, ICR mice; details: for Cmax: male, ICR, mouse, iv, 2.8 mg/kg
Method in brief: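 Male ICR mice (6-8 weeks, 27-28 g) received 2.8 mg/kg i.v. as free compound or micelles. Four mice were killed per time point (0.17, 0.5, 1, 2 h), and heart, liver, lung, kidney and brain were collected. Tissues were rinsed, weighed, homogenised in cold saline (1:2 w/v), centrifuged, and supernatants assayed by LC-MS/MS.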

[3] = test system: MCAO mice; assay: MCAO model: behavioural tests; type: in vivo, C57BL/6 mice; details: i.v. for 7 days, seventh day after the operation
Method in brief: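 Male C57BL/6 mice (6-8 weeks, 24-26 g), four per group, were anaesthetised with 5% chloral hydrate i.p. The right CCA/ECA/ICA were exposed, and a monofilament was placed and removed after 1 h for reperfusion; sham mice had no monofilament. Dosing was i.v. for 7 days: free compound 3 mg/kg, micelles 1 or 3 mg/kg, edaravone 3 mg/kg. A blinded investigator scored Longa on days 1 and 7.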

[4] = test system: MCAO mice; assay: MCAO model: Nissl, TUNEL and LC3 immunofluorescence staining of brain sections; type: in vivo, C57BL/6 mice; details: i.v. for 7 days
[5] = Pharmacokinetics after single i.v. administration to rats; type: in vivo, Sprague Dawley rats
Method in brief: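 Male Sprague Dawley rats (7-9 weeks, 240-260 g), six per group, were fasted overnight. Each received one tail-vein dose of 2 mg/kg as free compound (saline with 30% propylene glycol) or micelles. Jugular blood was drawn into heparinised tubes at 0.03–8 h, and plasma was separated at 4 ℃. Samples were quantified by validated LC-ESI-MS/MS, and PK parameters were calculated; mean ± SD.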

[6] = Sprague Dawley, rat, plasma, iv, 2 mg/kg

cumulative release ([1]; in eight hours): ~90%
cumulative release ([1]; within the first four hours): More than 60%
Cmax ([2]; brain): 21.7 ± 3.45 ng/g
Cmax ([2]; heart): 69.2 ± 10.5 ng/g
Cmax ([2]; kidney): 713 ± 35 ng/g
Cmax ([2]; liver): 574 ± 137 ng/g
Cmax ([2]; lung): 179 ± 31.4 ng/g
detectability of ISL in tissues 1 h after administration ([2]; mice, i.v. 2.8 mg/kg, 1 h): could not be detected
AUC ([2]; mice, i.v. 2.8 mg/kg, Brain): 8.34 ± 0.61 ng·h/g
AUC ([2]; mice, i.v. 2.8 mg/kg, Heart): 18.66 ± 2.11 ng·h/g
AUC ([2]; mice, i.v. 2.8 mg/kg, Kidney): 174.7 ± 9.70 ng·h/g
AUC ([2]; mice, i.v. 2.8 mg/kg, Liver): 207.70 ± 28.50 ng·h/g
AUC ([2]; mice, i.v. 2.8 mg/kg, Lung): 55.24 ± 6.28 ng·h/g
AUC(0-inf) [5, 6]: 373 ± 106 ng·h/mL
AUC(0-t) [5, 6]: 307 ± 92.5 ng·h/mL
MRT last [5, 6]: 10.2 ± 1.8 min
clearance [5, 6]: 96.3 mL/min/kg
detectability of ISL in plasma over time ([5]; rats, single i.v. 2 mg/kg): could not be detected after 2 hours
CL (clearance rate) ([5]; rats, single i.v. 2 mg/kg, plasma ISL): 5.78 ± 1.74 L/h/kg
SMILES: O=C(/C=C/c1ccc(O)cc1)c1ccc(O)cc1O [ISL, (e)-1-(2,4-dihydroxyphenyl)-3-(4-hydroxyphenyl) −2-propen-1-one]
neurological scores (Longa scores) compared with the MCAO model group [3]: significantly decreased
Nissl staining of neurons (Nissl bodies) [4]: not significantly different from that in the model group
number of positive cells expressing the LC3 protein [4]: less than that in the model group and more than that in the ISL-M group
number of positive cells stained with the TUNEL [4]: less than that in the model group and more than that in the ISL-M group

— article PMC9393037 (International Journal of Nanomedicine, 2022)
